Source: PubChem BioAssay
Shown are actives, neighbours in structure and some others; about 3.1% of the full set was active somewhere.
KCNK9 block: inhibitors of human KCNK9 two-pore domain potassium channel. HEK293 KCNK9, FluxOR thallium flux fluorescence; stronger effect = lower value. B-score at 10 µM. hit rate 1.2% among 310,000. AID 488922;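 active = ratio B-score over 3 SD below the library mean, with starting fluorescence within 5 SD of its mean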;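 also: negative B-score means less thallium flux so channel inhibition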
KCNQ1 inh: human KCNQ1 channel inhibition | CHO-K1 KCNQ1, FluxOR thallium flux fluorescence; stronger effect = higher value | B-score at 10 µM | AID 2642 | P51787 | hit rate 1.3% among 310,000;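 active = compounds whose thallium flux B-score, printed positive for inhibition, exceeds three library SD while starting fluorescence stays within three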;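 also: channel opened by potassium depolarization with thallium stimulus after 20 min compound exposure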
KCNK3 inh: human KCNK3 channel inhibition, primary screen; O14649; CHO-KCNK3 thallium flux, FluxOR fluorescence; stronger effect = lower value; B-score at 10 µM; hit rate 0.84% among 340,000; AID 602410;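 active = B-score under library mean minus 4 SD, starting fluorescence ratio at most library mean plus 5 SD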;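 also: more negative B-score means stronger inhibition of thallium flux through KCNK3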
KCNQ1 pot: human KCNQ1 channel potentiation or activation. B-score at 10 µM. hit rate 0.35% among 310,000. P51787. CHO-K1 KCNQ1, thallium flux FluxOR fluorescence; stronger effect = higher value. AID 2648;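 active = fluorescence ratio B-score, a plate-corrected score, at least three library SD, with initial intensity B-score within 5 SD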
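assay system = KCNQ1-transfected CHO-K1 cells | medium = assay buffer with matched DMSO | probe or stimulus = depolarizing K+/Tl+ stimulus, K2SO4 and Tl2SO4 each 12.5 mM in 5x stock | dosing = single dose | incubation = dye 90 min, compound 20 min, room temperature | detection = kinetic FluxOR fluorescence, 10 s baseline plus 110 s post-stimulus | evaluation = ratio B score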
hERG rescue: compounds protecting human hERG from proarrhythmic drug block | Q12809 | CHO-hERG, FluxOR thallium flux, dofetilide IC70 present | activation (rescue from dofetilide block), less the hit threshold, % at 10 µM | hit rate 0.51% among 310,000 | AID 1511;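 active = activation above the mean of controls blocked by dofetilide plus 5 SD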;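 also: thallium influx through hERG after potassium depolarization seen as dye fluorescence rise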
Target sequence (Q12809 whole entry, looked up): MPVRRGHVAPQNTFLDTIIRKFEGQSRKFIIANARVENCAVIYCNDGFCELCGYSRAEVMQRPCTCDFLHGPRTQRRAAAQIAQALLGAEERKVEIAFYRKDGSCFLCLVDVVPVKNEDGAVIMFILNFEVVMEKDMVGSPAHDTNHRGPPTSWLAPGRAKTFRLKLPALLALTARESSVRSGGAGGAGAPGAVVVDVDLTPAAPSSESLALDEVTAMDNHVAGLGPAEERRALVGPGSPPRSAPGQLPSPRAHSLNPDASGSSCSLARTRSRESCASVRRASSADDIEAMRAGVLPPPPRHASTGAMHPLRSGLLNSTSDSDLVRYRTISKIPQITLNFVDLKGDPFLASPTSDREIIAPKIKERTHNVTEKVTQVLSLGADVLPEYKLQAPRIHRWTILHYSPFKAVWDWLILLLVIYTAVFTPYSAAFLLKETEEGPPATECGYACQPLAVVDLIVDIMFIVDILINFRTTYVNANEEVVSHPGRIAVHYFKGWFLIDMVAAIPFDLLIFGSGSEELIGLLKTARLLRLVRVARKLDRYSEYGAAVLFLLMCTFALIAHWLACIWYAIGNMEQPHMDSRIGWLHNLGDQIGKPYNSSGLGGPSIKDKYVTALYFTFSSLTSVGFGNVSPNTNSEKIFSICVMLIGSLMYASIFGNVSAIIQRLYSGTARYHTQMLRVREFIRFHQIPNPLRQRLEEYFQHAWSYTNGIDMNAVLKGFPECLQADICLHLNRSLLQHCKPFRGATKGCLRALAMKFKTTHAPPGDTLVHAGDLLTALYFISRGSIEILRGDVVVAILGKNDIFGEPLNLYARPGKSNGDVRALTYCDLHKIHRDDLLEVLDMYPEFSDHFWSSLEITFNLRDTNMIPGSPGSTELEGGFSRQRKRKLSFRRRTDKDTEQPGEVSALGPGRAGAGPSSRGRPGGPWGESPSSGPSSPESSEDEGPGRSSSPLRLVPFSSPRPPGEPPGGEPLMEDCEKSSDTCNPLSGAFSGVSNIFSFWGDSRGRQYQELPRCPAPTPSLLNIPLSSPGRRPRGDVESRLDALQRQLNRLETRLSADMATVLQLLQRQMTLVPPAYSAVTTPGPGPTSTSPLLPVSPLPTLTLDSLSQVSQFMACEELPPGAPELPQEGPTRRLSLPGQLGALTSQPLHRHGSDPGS
KCNK9 block conf: confirmation of human KCNK9 potassium channel inhibitors | inhibition, % at 10 µM | hit rate 43% among 4,900 | shares compounds with KCNK9 block | HEK293 KCNK9 cells, FluxOR thallium flux fluorescence | AID 492992;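 active = thallium signal inhibited by more than 5 SD of the compound-free buffer control wells, on both duplicate plates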
Kir21 sel: mouse Kir2.1 off-target activity of KCNK9 modulators. shares compounds with KCNK9 block. Kir2.1 cells, FluxOR thallium flux fluorescence. inhibition, % at 10 µM. hit rate 4% among 4,900;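 active = thallium signal drop more than 5 SD beyond the mean of the no-compound control wells, seen in both duplicate plates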;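 also: signal is fluorescence rise after thallium addition divided by baseline fluorescence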
HEK293 Tl ctr: non-induced cell nonspecific activity of KCNK9 modulators; non-induced KCNK9-HEK293, FluxOR thallium flux; hit rate 40% among 4,900; AID 492997; inhibition, % at 10 µM; shares compounds with KCNK9 block;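 active = thallium signal drop beyond 5 SD of the untreated control mean, on both duplicate plates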
A number is an active result; . = inactive; / = no result given.

SMILES | KCNK9 block | KCNQ1 inh | KCNK3 inh | KCNQ1 pot | hERG rescue | KCNK9 block conf | Kir21 sel | HEK293 Tl ctr
Cc1ccc(Cl)cc1N1CCN(Cc2nc3c(c(=O)[nH]c(=O)n3C)n2Cc2ccccc2F)CC1 | -8.8 | . | . | . | . | . | . | .
Cc1ccc(CSCCNC(=O)c2ccc(Cl)c(S(=O)(=O)N3CCOCC3)c2)cc1 | . | . | . | . | . | . | . | .
O=C(COc1ccccc1C(=O)Nc1ccccc1)c1ccc(Br)cc1 | -9.5 | . | . | . | . | 35% | . | .
Cc1ccc(CN2CCN(/N=C/c3ccc(C(=O)O)cc3)CC2)cc1 | . | . | . | . | . | / | / | /
CC1CCC(C(C)C)C(OC(=O)Cn2c(-c3ccccc3)[n+](C)c3ccccc32)C1 (centres undefined) | -8.8 | . | . | . | . | 64% | 74% | .
Cc1ccc(C2(C)NC(=O)N(CC(=O)Nc3c(C)n(C)n(-c4ccccc4)c3=O)C2=O)cc1 (centres undefined) | . | . | . | . | . | / | / | /
O=C(CSc1ccc(Cl)cc1)N1CCN(c2ncc(C(F)(F)F)cc2Cl)CC1 | . | . | . | . | . | . | . | .
Cc1ccc2cc(CCNS(=O)(=O)c3ccc(F)cc3)c(=O)[nH]c2c1C | . | . | . | . | . | / | / | /
COCc1cc(CN2CCCC(C(=O)c3cccc(C(F)(F)F)c3)C2)ccc1OC (centres undefined) | . | . | . | . | . | . | . | .
NNC(=O)c1ccc(COc2ccc3ccccc3c2)o1 | . | . | . | . | . | / | / | /
O=C(c1cccc(C(F)(F)F)c1)N1CCOC12CCN(c1ncc(C(F)(F)F)cc1Cl)CC2 | . | . | . | . | . | . | . | .
COc1ccc(CNC(=O)COC(=O)c2cc3ccccc3o2)cc1 | / | / | . | / | / | / | / | /
FC(F)(F)c1ccc(-c2noc(CN3CCCN(C4CCCCC4)CC3)n2)cc1 | . | . | . | . | . | / | / | /
CC(C)CN1CCC(=O)N(CCOc2ccccc2)CC1 | . | . | . | . | . | / | / | /
Cc1ccc(Cl)c(NC(=O)CN2CCNC(=O)C2)c1Cl | . | . | . | . | . | / | / | /
CC(C)CCNC(=O)c1c(CSc2ccc(Cl)cc2)noc1C(=O)NCc1ccccc1 | . | . | . | . | . | . | . | .
Cc1sc(NC(=O)CN2C(=O)NC3(CCCC3)C2=O)nc1-c1ccc(F)cc1 | . | . | . | . | . | / | / | /
C=CCOc1cccc(C(=O)N2CCCC(Nc3ccc4c(c3)OCCO4)C2)c1 (centres undefined) | . | . | . | . | . | . | . | .
CCCN1C(=O)SC(CC(=O)Nc2cccc3ccccc23)C1=O (centres undefined) | . | . | . | . | . | / | / | /
COc1ccc(F)cc1C(=O)C1CCCN(C(=O)c2cccc(N(C)C)c2)C1 (centres undefined) | . | . | . | . | . | . | . | .
COCCn1c(SCc2ccc(F)cc2)nc2ccccc2c1=O | -14.5 | . | . | . | . | 67.5% | . | 38.5%
Clc1ccc(-c2nnsc2SCc2ccccc2)cc1 | -11 | . | . | . | . | . | . | 44%
CNc1nc(SCc2ccccc2Cl)nc2c1CCCC2 | -10.8 | . | . | . | . | 27.5% | . | 37.5%
Cc1ccc(OC(=O)CCC(=O)Nc2ccc(C(N)=O)cc2)cc1 | . | . | . | . | . | / | / | /
CSc1nc(-c2ccc(F)cc2)cc(=O)[nH]1 | . | . | . | . | . | / | / | /
SMILES | KCNK9 block | KCNQ1 inh | KCNK3 inh | KCNQ1 pot | hERG rescue | KCNK9 block conf | Kir21 sel | HEK293 Tl ctr
Cc1sc2nc(C3CC3)nc(N3CCN(S(=O)(=O)c4ccc(F)cc4)CC3)c2c1C | . | . | . | . | . | / | / | /
Cn1nc(-c2ccccc2)c(-c2nc(-c3ccccc3Cl)no2)c1Cl | -10.4 | . | . | . | . | 41.0% | . | 32.0%
Cc1cc(NC(=O)CSc2nc(CCC3CCCC3)nc3ccccc23)no1 | . | . | . | . | . | / | / | /
COC(=O)c1cc(=O)n(Cc2ccc(OC)cc2)c(=NCc2ccc(OC)cc2)s1 | . | . | . | . | . | . | . | .
CC(=O)Nc1ccc(SC[C@H](Cc2ccccc2)N2CC[C@@H](C(C)(C)C)CCC2=O)cc1 | / | / | . | / | / | / | / | /
CN(C(=O)Nc1ccccc1)C1CCCCC1 | . | . | . | . | . | / | / | /
Cc1ccc(C)c(S(=O)(=O)NCc2ccncc2)c1 | . | . | . | . | . | / | / | /
CCOC(=O)/C=C1\SC(C)C(=O)N1CC(=O)N(CCC#N)c1ccccc1 (centres undefined) | / | / | . | / | / | / | / | /
CCOc1cccc(C(=O)Nc2cccc(C(C)=O)c2)c1 | . | . | . | . | . | / | / | /
CC(C)OC(=O)c1cn(-c2ccccc2)nc1-c1ccc2c(c1)OCCO2 | . | . | . | . | . | . | . | .
O=C(Nc1cccc(NC(=O)c2ncn[nH]2)c1)c1cccc(Cl)c1 | . | . | . | . | . | / | / | /
O=C(O)c1cnc(-c2ccccc2)nc1Sc1ccc(Cl)cc1Cl | . | . | . | . | . | . | . | .
CCOP(=O)(OCC)c1nc(-c2cccc3ccccc23)oc1N1CCOCC1 | . | . | . | . | . | / | / | /
COc1ccc(/C=C2\SC(=S)N(C(Cc3ccccc3)C(=O)O)C2=O)cc1 (centres undefined) | . | . | . | . | . | . | . | .
CC(Oc1ccc(Cl)cc1Cl)C(=O)Nc1ccncc1 (centres undefined) | . | . | . | . | . | / | / | /
O=C(c1cc2sccc2n1Cc1ccc(F)cc1)N1CCCc2ccccc21 | -10 | . | . | . | . | 51% | . | 37%
CCOC(=O)C(C)Oc1cccc2c(=O)n(CC(=O)NCc3ccc(F)cc3)ccc12 (centres undefined) | . | . | . | . | . | / | / | /
CC1(C)Oc2ccc3ccc(=O)oc3c2/C(=C/O)C1=O | . | . | . | . | . | / | / | /
O=C1c2ccccc2C(Nc2ccc(Cl)cn2)N1c1ccccn1 (centres undefined) | -9.8 | . | . | . | . | 37% | . | .
O=C1OCCN1C(=O)[C@H]1[C@H](c2ccccc2)C(c2ccccc2)=NN1c1ccc(Br)cc1 | / | / | . | / | / | / | / | /
Cc1nn2c(N3CCN(c4ccccn4)CC3)cc(C(C)C)nc2c1-c1ccccc1 | -12 | . | . | . | . | 63% | . | 38%
COc1cc(C(=O)Nc2cc3c(cc2N2CCCCC2)n(C)c(=O)n3C)cc(OC)c1OC | -19.6 | . | . | . | . | 67.0% | . | .
O=c1c2ccccc2ncn1CCCSc1ccccc1 | . | . | . | . | . | . | . | 30%
